Laboratory results taken from ChEMBL document CHEMBL1212893, “Antiplasmodial triterpenoids from the fruits of neem, Azadirachta indica” (J Nat Prod, 2010).
pIC50: −log10 of the molar value.

Legend:
[1] = system: Plasmodium falciparum; test: Antiplasmodial activity against chloroquine-sensitive Plasmodium falciparum D10 after 72 hrs by LDH assay; format: functional, organism-based; conditions: D10, 72 h
Outline: (§1)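 P. falciparum grown in human A+ red cells at 5% hematocrit in RPMI 1640 with 1% AlbuMaxII, 0.01% hypoxanthine, 20 mM Hepes and 2 mM glutamine, at 37 °C under 1% O2/5% CO2/94% N2. Compounds dissolved in water or DMSO and diluted in medium. Growth read by pLDH. Values are mean ± SD of three experiments run in duplicate.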

[2] = system: Plasmodium falciparum; test: Antiplasmodial activity against chloroquine-resistant Plasmodium falciparum W2 after 72 hrs by LDH assay; format: functional, organism-based; conditions: W2, 72 h; outline: as §1

| Compound | pIC50 [1] | pIC50 [2] |
| --- | --- | --- |
| CC(=O)O[C@@H]1C[C@H]2C(C)(C)C(=O)C=C[C@]2(C)[C@H]2CC[C@]3(C)C(=CC(=O)[C@H]3c3ccoc3)[C@@]21C [AZADIRADIONE] | 5.22 | 5.47 |
| CC(=O)O[C@@H]1C[C@H]2C(C)(C)C(=O)C=C[C@]2(C)[C@H]2CC[C@]3(C)C(=CC[C@H]3c3ccoc3)[C@@]21C [AZADIRONE] | 5.79 | 5.92 |
| CC1(C)C(=O)C=C[C@]2(C)[C@H]3CC[C@@]4(C)[C@H](c5ccoc5)OC(=O)[C@H]5O[C@]54[C@]3(C)[C@H](O)C[C@@H]12 [DEACETYLGEDUNIN] | 5.29 | 5.48 |
| CC(=O)O[C@@H]1C[C@H]2C(C)(C)C(=O)C=C[C@]2(C)[C@H]2CC[C@]3(C)C(=CC(=O)[C@H]3[C@@H]3COC(O)C3)[C@@]21C (some centres undefined) [DESMETHYLLIMOCIN B] | 5.32 | 5.59 |
| CC(=O)O[C@@H]1C[C@H]2C(C)(C)C(=O)C=C[C@]2(C)[C@H]2CC[C@@]3(C)[C@H](c4ccoc4)C(=O)[C@H]4O[C@]43[C@@]21C [EPOXYAZADIRADIONE] | 5.48 | 5.67 |
| CC(=O)O[C@@H]1C[C@H]2C(C)(C)C(=O)C=C[C@]2(C)[C@H]2CC[C@@]3(C)[C@H](c4ccoc4)OC(=O)[C@H]4O[C@]43[C@@]21C [GEDUNIN] |  | 5.88 |
| CC(=O)O[C@H]1CC(=O)C(C)(C)[C@@H]2C[C@@H](OC(C)=O)[C@@]3(C)C4=CC[C@@H]([C@@H]5COC(O)C5)[C@]4(C)CC[C@@H]3[C@@]12C (some centres undefined) [NEEMFRUITIN A] | 5.55 | 5.76 |
| CC(=O)O[C@H]1O[C@@H]([C@@H]2OC2(C)C)C[C@H]1[C@@H]1CC=C2[C@]3(C)[C@H](O)C[C@H]4C(C)(C)C(=O)C=C[C@]4(C)[C@H]3CC[C@]21C [NEEMFRUITIN B] | 5.02 | 5.00 |
| CC(=O)O[C@@H]1C[C@H]2C(C)(C)C(=O)C=C[C@]2(C)[C@H]2CC[C@]3(C)C(=CC[C@H]3[C@H]3CO[C@@H]([C@H](O)C(C)(C)O)C3)[C@@]21C [PROTOXYLOCARPIN G] | 5.30 | 5.62 |
| CC(=O)O[C@@H]1C[C@H]2C(C)(C)C(=O)C=C[C@]2(C)[C@H]2CC[C@]3(C)C(=CC[C@H]3[C@H]3COC(O)(C(C)(C)O)[C@H](O)C3)[C@@]21C (some centres undefined) [SPICATIN] | 5.27 | 5.56 |
